Paper PMC3428507 (Journal of molecular biology, 2012)

Legend:
Pf1 PHD2 = assay: NMR titration of Pf1 PHD2 with small molecule mimics of histone modifications; assay type: binding, human; settings: unpublished data
Pf1 PHD1 [1] = target: T1, Pf1 PHD1 (Homo sapiens, UniProt Q96QT6); assay type: binding; settings: even at molar concentrations; unpublished data
Pf1 PHD1 [2] = target: T1, Pf1 PHD1; assay: Pulldown of GST-Pf1 PHD1 with biotinylated histone H3 peptides; assay type: binding; settings: GST-Pf1 PHD1 (residues 53–103); wash 50 mM Tris pH 7.5, 150 mM NaCl, 0.05% NP-40; SDS-PAGE, Coomassie
Method in brief: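 GST-Pf1 PHD1 (53–103) and GST-Pf1 PHD2 (268–319) came from E. coli and were eluted from glutathione resin with glutathione. They were incubated with an array of biotinylated histone H3 peptides on avidin beads. Washes also held 0.3 mg/ml BSA and 1 mM DTT. Bound protein was resolved by SDS-PAGE.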

MRG15 CD = MRG15 CD (Homo sapiens, UniProt Q9UBU8); assay: NMR titration of 15N-labeled MRG15 CD with methyllysine peptides/ligands; assay type: binding
[3] = system: Pf1 PHD1/MBD (residues 48–241); assay: NMR of 15N-labeled Pf1 PHD1/MBD with MRG15 proteins; assay type: binding, human; settings: equimolar; 20 mM Tris pH 7.5, 50 mM NaCl, 10 μM ZnSO4, 15 mM DTT, 0.2% NaN3, 25 °C

T1 sequence (Q96QT6 48-116): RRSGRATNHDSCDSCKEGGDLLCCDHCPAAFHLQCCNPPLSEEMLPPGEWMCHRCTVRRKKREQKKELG
Chain of MRG15 CD (Q9UBU8 1-90 isoform Q9UBU8-2): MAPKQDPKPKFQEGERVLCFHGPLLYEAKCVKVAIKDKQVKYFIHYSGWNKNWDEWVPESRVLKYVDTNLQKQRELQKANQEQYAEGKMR

| binding to Pf1 PHD1 in pulldown (Pf1 PHD1 [2]) | Molecule | interaction with Pf1 PHD2 in NMR titrations (Pf1 PHD2) | further results |
| --- | --- | --- | --- |
| – | CC(=O)NCCCC[C@H](N)C(=O)O [acetyllysine] | lack of any interaction | interaction with Pf1 PHD1 in NMR titrations (Pf1 PHD1 [1]): neither trimethyllysine nor acetyllysine interacted with Pf1 PHD1 |
| failed to do so | H3 peptides spanning residues 27–46: biotinylated H3 peptide spanning residues 27–46 | – | – |
| – | dimethylarginine | lack of any interaction | – |
| – | C[N+](C)(C)CCCC[C@H](N)C(=O)O [trimethyllysine] | lack of any interaction | Kd (MRG15 CD): 11 ± 3.3 mM; perturbations in the MRG15 CD NMR spectrum (MRG15 CD; pH 7.5, 25 °C): induced a similar pattern of perturbations in the NMR spectrum of MRG15 CD as the aforementioned peptides; interaction with Pf1 PHD1 in NMR titrations (Pf1 PHD1 [1]): neither trimethyllysine nor acetyllysine interacted with Pf1 PHD1 |
| – | N[C@@H](COP(=O)(O)O)C(=O)O [phosphoserine] | lack of any interaction | – |
| – | C[C@@H](OP(=O)(O)O)[C@H](N)C(=O)O [phosphothreonine] | lack of any interaction | – |
| – | MRG15 MRG: MRG domain of MRG15 (residues 155–323) | – | effect on 15N-Pf1 PHD1/MBD spectrum [3]: disappearance of resonances corresponding to the PHD1 domain |
| failed to do so | 18–37: biotinylated H3 peptide spanning residues 18–37 | – | – |
| bound to Pf1 PHD1 | H3 peptide spanning residues 1–20: unmodified biotinylated histone H3 peptide spanning residues 1–20 | – | – |
